Data taken from BindingDB's records for doi:10.1021/np900192r (Cnrs, 2009).

What follows are molecules tested against Bcl-2-like protein 1 (Homo sapiens, UniProt Q07817) (assay: Binding affinity to Bcl-xL by fluorescein-labeled Bak-BH3 peptide competition binding assay).
How it was run: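 Fluorescence polarization competition on Bcl-xL against a fluorescein-tagged Bak BH3-domain peptide as the reference ligand. Ki is the dissociation constant at equilibrium with the reference ligand. Unlabeled Bak(BH3) peptide and a substituted terphenyl derivative served as positive controls. Bcl-xL values are from duplicate runs.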

Bcl-2-like protein 1, sequence (Q07817 whole entry): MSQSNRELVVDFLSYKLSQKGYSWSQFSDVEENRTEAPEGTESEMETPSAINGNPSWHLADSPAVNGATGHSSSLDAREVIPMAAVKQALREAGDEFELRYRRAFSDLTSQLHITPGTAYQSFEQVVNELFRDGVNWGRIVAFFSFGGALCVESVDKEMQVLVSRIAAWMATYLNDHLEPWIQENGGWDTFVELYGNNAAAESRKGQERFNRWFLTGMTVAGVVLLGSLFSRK

Ki, > 100 µM:
CC(=O)O[C@@H]1[C@@H](OC(C)=O)[C@@H](O)[C@H](OC[C@]2(C)[C@@H](OC(C)=O)C[C@H](O)[C@]3(C)[C@H]4CC=C5[C@H]6C[C@](C)(C(=O)O)CC[C@]6(C)CC[C@@]5(C)[C@]4(C)CC[C@@H]23)O[C@H]1C [23-O-[alpha-L-(3',4'-Diacetylrhamnopyranosyl]-3beta-acetylimberbic acid]
COC(=O)[C@]1(C)CC[C@]2(C)CC[C@]3(C)C(=CC[C@@H]4[C@@]5(C)[C@@H](O)C[C@H](OC(C)=O)[C@@](C)(CO[C@@H]6O[C@@H](C)[C@H](OC(C)=O)[C@@H](O)[C@H]6O)[C@@H]5CC[C@]43C)[C@H]2C1 [23-O-[alpha-L-(4'-Acetylrhamnopyranosyl]-3beta-acetylimberbic acid 29-methyl ester]
CC(=O)O[C@@H]1[C@@H](O)[C@@H](O)[C@H](OC[C@]2(C)[C@@H](OC(C)=O)C[C@H](O)[C@]3(C)[C@H]4CC=C5[C@H]6C[C@](C)(C(=O)O)CC[C@]6(C)CC[C@@]5(C)[C@]4(C)CC[C@@H]23)O[C@H]1C [23-O-[alpha-L-(4'-Acetylrhamnopyranosyl]-3beta-acetylimberbic acid]
